One assay concerns MCF7. As to the kind of experiment: In vitro Inhibition on growth of human MCF 7 breast carcinoma cell line. The assay is classed as functional, cell-based. In short, it runs like this: (§1)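 Monolayer cultures in DMEM with 10% FBS, 2 mM L-glutamine, penicillin/streptomycin, 37 °C, 5% CO2. Cells plated on day 0 at densities set by doubling time (1 × 10⁴/mL HeLa, Hep-2, MiaPaCa-2, SW 620; 2 × 10⁴/mL MCF-7; 3 × 10⁴/mL WI 38). Compound added at five 10-fold dilutions (10^-8 to 10^-4 mol/L) for 72 h. MTT read at 570 nm, converted to percentage growth versus time-zero and untreated controls. Quadruplicate points, three experiments. IC50 by linear regression.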

The test system of assay [1] is SW-620. The assay can be described thus: In vitro Inhibition on growth of human SW 620 colon carcinoma cell line. The class given is functional, cell-based. In outline:
as §1

In assay [2] the test system is HeLa. The assay can be described thus: In vitro Inhibition on growth of human HeLa cervical carcinoma cell line. The class given is functional, cell-based. In outline:
as §1

Assay [3] can be described thus: In vitro Inhibition on growth of human WI 38 diploid fibroblast cell line. The class given is functional, cell-based. In outline: as §1
Assay [4] in a line: In vitro Inhibition on growth of human Hep 2 laryngeal carcinoma cell line. The class given is functional. In short, it runs like this: as §1
The subject of assay [5] is MIA PaCa-2. As to the kind of experiment: In vitro Inhibition on growth of human MiaPaCa-2 pancreatic carcinoma cell line. The class given is functional, cell-based. In short, it runs like this: as §1
Assay [6] has as its system HeLa. As to the kind of experiment: Percentage of apoptosis induced by compound in HeLa cell line after at 5 uM concentration 72 h. The class given is functional, Homo sapiens. In outline: (§2)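 Annexin-V assay after 72 h exposure to 5 or 10 µM. Cells washed with PBS, pelleted, and stained with Annexin-V-fluorescein plus propidium iodide in Hepes buffer. Scored by fluorescence microscopy: Annexin-V-positive cells counted as apoptotic, Annexin-V/PI double-positive as necrotic. Apoptotic fraction given as percentage of total cells.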

Assay [7] concerns HeLa. As to the kind of experiment: Percentage of apoptosis induced by compound in HeLa cell line after at 10 uM concentration 72 h. The class given is functional, Homo sapiens. In short, it runs like this: as §2
Assay [8] concerns SW-620. The assay can be described thus: Percentage of apoptosis induced by compound in SW 620 cell line at 5 uM concentration after 72 h. The assay is classed as functional, Homo sapiens. In short, it runs like this:
as §2

Assay [9] concerns SW-620. The assay can be described thus: Percentage of apoptosis induced by compound in SW 620 cell line at 10 uM concentration after 72 h. The assay is classed as functional, Homo sapiens. In short, it runs like this: as §2
For assay [10], the system named is MIA PaCa-2. The assay can be described thus: Percentage of apoptosis induced by compound in MiaPaCa-2 cell line at 5 uM concentration after 72 h. The assay is classed as functional, Homo sapiens. In short, it runs like this:
as §2

Assay [11] concerns MIA PaCa-2. The assay can be described thus: Percentage of apoptosis induced by compound in MiaPaCa-2 cell line at 10 uM concentration after 72 h. The class given is functional, Homo sapiens. In outline:
as §2

A value given as a limit tells only on which side of the number the result lay.

Drawing on ChEMBL document CHEMBL1145210, “Novel cyano- and N-isopropylamidino-substituted derivatives of benzo[b]thiophene-2-carboxanilides and benzo[b]thieno[2,3-c]quinolones: synthesis, photochemical synthesis, crystal structure determination, and antitumor evaluation. 2” (J Med Chem, 2005), this text covers IC50 and Apoptosis for three compounds.

For `COC(=O)c1ccc2nc(O)c3sc4cc(C(=N)NC(C)C)ccc4c3c2c1`, the IC50 was 5.56 µM in the assay with MCF7; 8.11 µM with SW-620 [1]; 15.8 µM in the assay on HeLa [2]; 5.33 µM in assay [3]; 97 µM in [4]; 6.93 µM in the assay on MIA PaCa-2 [5]. The Apoptosis in the assay with HeLa [6] was found to be 13%; with HeLa [7], 15%; in the assay on SW-620 [8], 6%; in the assay on SW-620 [9], 7%; with MIA PaCa-2 [10], 6%; with MIA PaCa-2 [11], 14%.

Take `CC(C)/N=C(/N)c1ccc2c(c1)sc1c(O)nc3ccc(Br)cc3c12`: the IC50 with MCF7 turned out to be 6.28 µM; in the assay on SW-620 [1], 13.2 µM; in the assay on HeLa [2] it was 8.92 µM; in assay [3], 3.88 µM; in [4], 9.79 µM; in the assay with MIA PaCa-2 [5], 7.99 µM. In addition, the Apoptosis in the assay on HeLa [6] is listed as 10%; in the assay with HeLa [7] it was 15%; in the assay with SW-620 [8], 9%; with SW-620 [9] it was 13%; in the assay on MIA PaCa-2 [10], 3%; with MIA PaCa-2 [11] it was 11%.

Turning to `COC(=O)c1ccc(NC(=O)c2sc3cc(C#N)ccc3c2Cl)cc1`, the IC50 in the assay with MCF7 was > 100 µM; in the assay with SW-620 [1] it was 4.62 µM; in the assay with HeLa [2] it was 24.1 µM; in [3], 2.71 µM; in assay [4] it was 59.1 µM; with MIA PaCa-2 [5] it was > 100 µM. Moreover, the Apoptosis with HeLa [6] is recorded as 6%; with HeLa [7], 52%; with SW-620 [8], 6%; in the assay with SW-620 [9], 71%; with MIA PaCa-2 [10], 3%; in the assay on MIA PaCa-2 [11], 9%.

Usually IC50 stands for the concentration that gives 50% inhibition.
